These results are taken from ChEMBL document CHEMBL4665633, “Cereblon versus VHL: Hijacking E3 ligases against each other using PROTACs” (Bioorg Med Chem, 2019).

SMILES strings stand for the structures. The source made the active and inactive calls. No cut-off for these calls is given here.

Holding throughout (format): cell-based
The target in experiment [1] is T1, Protein cereblon/von Hippel-Lindau disease tumor suppressor (Homo sapiens, UniProt P40337+Q96SW2). Kind of experiment: Protac activity at VHL/CRBN in human HeLa cells assessed as CRBN protein abundance at 10 nM after 4 hrs by Western blot analysis relative to DMSO. The procedure, abridged: (§1)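 HeLa cells (5 × 10⁵, DMEM + 10% FBS, 37 °C, 5% CO₂, ≤30 passages) seeded overnight, then treated 4 h with compound at single or graded concentrations (0.1% v/v DMSO final). RIPA lysates equalised by Bradford; SDS-PAGE and anti-CRBN/anti-VHL immunoblots; bands normalised to β-tubulin and expressed as % of mean DMSO vehicle. DC₅₀ from fit of band intensity versus log[concentration].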
(In general: In western blotting, separated proteins are transferred to a membrane and probed.)

Experiment [2] deals with T1, Protein cereblon/von Hippel-Lindau disease tumor suppressor. The experiment can be described thus: Protac activity at VHL/CRBN in human HeLa cells assessed as pVHL30 protein abundance at 10 nM after 4 hrs by Western blot analysis relative to DMSO. The procedure, abridged:
as §1

Experiment [3] has the same target. Kind of experiment: Protac activity at VHL/CRBN in human HeLa cells assessed as pVHL19 protein abundance at 10 nM after 4 hrs by Western blot analysis relative to DMSO. Put shortly:
as §1

The target is the same in experiment [4]. The experiment can be described thus: Protac activity at VHL/CRBN in human HeLa cells assessed as induction of VHL degradation at 1 uM after 4 hrs by Western blot analysis. The procedure, abridged: as §1
Experiment [5] shares this target. The experiment can be described thus: Protac activity at VHL/CRBN in human HeLa cells assessed as CRBN protein abundance at 1 uM after 4 hrs by Western blot analysis relative to DMSO. The procedure, abridged:
(§2)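 HeLa cells seeded overnight, then exposed to 1 µM compound (0.1% v/v DMSO final) over a time course. Cells were DPBS-washed and RIPA-lysed with protease inhibitors and benzonase; equal protein was loaded. Immunoblots for CRBN and VHL isoforms were quantified against β-tubulin and reported relative to the averaged 0.1% DMSO vehicle.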

For experiment [6] the target is unchanged. Kind of experiment: Protac activity at VHL/CRBN in human HeLa cells assessed as pVHL19 protein abundance at 1 uM after 4 hrs by Western blot analysis relative to DMSO. The procedure, abridged:
as §2

Experiment [7] shares this target. The experiment can be described thus: Protac activity at VHL/CRBN in human HeLa cells assessed as pVHL30 protein abundance at 1 uM after 4 hrs by Western blot analysis relative to DMSO. Put shortly: as §2
For experiment [8] the target is unchanged. Kind of experiment: Protac activity at VHL/CRBN in human HeLa cells assessed as induction of CRBN degradation at 1 uM after 4 hrs by Western blot analysis relative to control. Put shortly: as §1

T1 sequence (P40337 whole entry, looked up): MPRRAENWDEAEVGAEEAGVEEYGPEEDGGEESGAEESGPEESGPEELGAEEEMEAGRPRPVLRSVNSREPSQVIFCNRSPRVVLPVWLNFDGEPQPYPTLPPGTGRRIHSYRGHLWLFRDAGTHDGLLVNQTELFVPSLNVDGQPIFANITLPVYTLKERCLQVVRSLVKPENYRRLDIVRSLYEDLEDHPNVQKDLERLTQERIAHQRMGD
T1 sequence (Q96SW2 whole entry, looked up): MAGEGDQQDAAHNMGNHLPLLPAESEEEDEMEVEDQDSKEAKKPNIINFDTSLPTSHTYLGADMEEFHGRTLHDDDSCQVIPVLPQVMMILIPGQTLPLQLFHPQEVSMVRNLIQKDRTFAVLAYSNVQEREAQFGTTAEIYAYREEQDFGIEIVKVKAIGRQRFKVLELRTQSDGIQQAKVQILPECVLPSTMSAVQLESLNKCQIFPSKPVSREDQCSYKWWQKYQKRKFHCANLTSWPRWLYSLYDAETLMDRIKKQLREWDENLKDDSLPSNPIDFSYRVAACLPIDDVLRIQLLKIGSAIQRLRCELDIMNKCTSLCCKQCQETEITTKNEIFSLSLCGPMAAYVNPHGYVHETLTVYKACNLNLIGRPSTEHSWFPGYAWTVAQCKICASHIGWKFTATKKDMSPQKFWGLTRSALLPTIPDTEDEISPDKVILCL

On to `Cc1ncsc1-c1ccc(CNC(=O)[C@@H]2C[C@@H](O)CN2C(=O)[C@@H](NC(=O)C2(F)CC2)C(C)(C)C)c(OCCCCC(=O)NCCNc2cccc3c2C(=O)N(C2CCC(=O)NC2=O)C3=O)c1` (stereo not given in full), for which the Activity came out at 80% in experiment [1]; 64% in experiment [2]; 100% in experiment [3]; 95% in experiment [5]; 134% in experiment [6]; 126% in experiment [7]. The result in experiment [4] was inactive.

Turning to `Cc1ncsc1-c1ccc(CNC(=O)[C@@H]2C[C@@H](O)CN2C(=O)[C@@H](NC(=O)COCCOCCOCCOCCOCCOCC(=O)NCCNc2cccc3c2C(=O)N(C2CCC(=O)NC2=O)C3=O)C(C)(C)C)cc1` (stereo not given in full), the Activity was found to be 85% in experiment [1]; 80% in experiment [2]; 93% in experiment [3]; 86% in experiment [5]; 97% in experiment [6]; 96% in experiment [7]. Further, the result in experiment [4] was inactive.

As to `Cc1ncsc1-c1ccc(CNC(=O)[C@@H]2C[C@@H](O)CN2C(=O)[C@@H](NC(=O)C2(F)CC2)C(C)(C)C)c(OCCOCCOCCOCC(=O)NCCNc2cccc3c2C(=O)N(C2CCC(=O)NC2=O)C3=O)c1` (stereo not given in full), the Activity amounted to 94% in experiment [1]; 76% in experiment [2]; 97% in experiment [3]; 71% in experiment [5]; 115% in experiment [6]; 113% in experiment [7]. Further, the result in experiment [4] was inactive.

For the molecule `Cc1ncsc1-c1ccc(CNC(=O)[C@@H]2C[C@@H](O)CN2C(=O)[C@@H](NC(=O)C2(F)CC2)C(C)(C)SCCOCCOCCOCCOCCOCC(=O)NCCNc2cccc3c2C(=O)N(C2CCC(=O)NC2=O)C3=O)cc1` (stereo not given in full), the Activity in experiment [1] stood at 82%; in experiment [2], 87%; in experiment [3], 89%; in experiment [5] it was 68%; in experiment [6] it was 112%; in experiment [7], 110%. For the same molecule, the result in experiment [4] was inactive.

`Cc1ncsc1-c1ccc(CNC(=O)[C@@H]2C[C@@H](O)CN2C(=O)[C@@H](NC(=O)C2(F)CC2)C(C)(C)SCCOCCOCCOCC(=O)NCCNc2cccc3c2C(=O)N(C2CCC(=O)NC2=O)C3=O)cc1` (stereo not given in full): the Activity turned out to be 78% in experiment [1]; 75% in experiment [2]; 87% in experiment [3]; 71% in experiment [5]; 121% in experiment [6]; 104% in experiment [7]. Also, the outcome in experiment [4] was inactive.

`Cc1ncsc1-c1ccc(CNC(=O)[C@@H]2C[C@@H](O)CN2C(=O)[C@@H](NC(=O)COCCCCCCOCC(=O)NCCNc2cccc3c2C(=O)N(C2CCC(=O)NC2=O)C3=O)C(C)(C)C)cc1` (stereo not given in full): the Activity was found to be 75% in experiment [1]; 50% in experiment [2]; 101% in experiment [3]; 65% in experiment [5]; 100% in experiment [6]; 75% in experiment [7]. The result in experiment [4] was inactive.

On to `Cc1ncsc1-c1ccc(CNC(=O)[C@@H]2C[C@@H](O)CN2C(=O)[C@@H](NC(=O)COCCOCCOCC(=O)NCCNc2cccc3c2C(=O)N(C2CCC(=O)NC2=O)C3=O)C(C)(C)C)cc1` (stereo not given in full), for which the Activity amounted to 91% in experiment [1]; 104% in experiment [2]; 94% in experiment [3]; 91% in experiment [5]; 102% in experiment [6]; 89% in experiment [7]. Further, the result in experiment [4] was inactive.

As for `Cc1ncsc1-c1ccc(CNC(=O)[C@@H]2C[C@@H](O)CN2C(=O)[C@@H](NC(=O)COCCOCCOCCOCCOCC(=O)NCCNc2cccc3c2C(=O)N(C2CCC(=O)NC2=O)C3=O)C(C)(C)C)cc1` (stereo not given in full), the Activity in experiment [1] is 81%; in experiment [2], 53%; in experiment [3] it was 92%; in experiment [5] it was 94%; in experiment [6] it was 103%; in experiment [7], 95%. In addition, the outcome in experiment [4] was inactive.

For the molecule `Cc1ncsc1-c1ccc(CNC(=O)[C@@H]2C[C@@H](O)CN2C(=O)[C@@H](NC(=O)C2(F)CC2)C(C)(C)SCCCCC(=O)NCCNc2cccc3c2C(=O)N(C2CCC(=O)NC2=O)C3=O)cc1` (stereo not given in full), the Activity came to 82% in experiment [1]; 53% in experiment [2]; 93% in experiment [3]; 81% in experiment [5]; 117% in experiment [6]; 114% in experiment [7]. For the same molecule, the outcome in experiment [4] was inactive.

On to `Cc1ncsc1-c1ccc(CNC(=O)[C@@H]2C[C@@H](O)CN2C(=O)[C@@H](NC(=O)COCCOCCOCCOCC(=O)NCCNc2cccc3c2C(=O)N(C2CCC(=O)NC2=O)C3=O)C(C)(C)C)cc1` (stereo not given in full), for which the Activity in experiment [1] turned out to be 91%; in experiment [2] it was 67%; in experiment [3] it was 98%; in experiment [5] it was 94%; in experiment [6], 103%; in experiment [7], 101%. Also, the outcome in experiment [4] was inactive.

On to `Cc1ncsc1-c1ccc(CNC(=O)[C@@H]2C[C@@H](O)CN2C(=O)[C@@H](NC(=O)C2(F)CC2)C(C)(C)C)c(OCCOCCOCCOCCOCCOCC(=O)NCCNc2cccc3c2C(=O)N(C2CCC(=O)NC2=O)C3=O)c1` (stereo not given in full), for which the Activity in experiment [1] worked out at 86%; in experiment [2], 76%; in experiment [3] it was 89%; in experiment [8], 54%; in experiment [5], 46%; in experiment [6] it was 103%. For the same molecule, the Activity in experiment [7] was determined as 77%. In experiment [4], the result was inactive.

On to `Cc1ncsc1-c1ccc(CNC(=O)[C@@H]2C[C@@H](O)CN2C(=O)[C@@H](NC(=O)COCCOCCOCCOCCOCCOCCOCCOCCOCC(=O)NCCNc2cccc3c2C(=O)N(C2CCC(=O)NC2=O)C3=O)C(C)(C)C)cc1` (stereo not given in full), for which the Activity in experiment [1] turned out to be 82%; in experiment [2] it was 54%; in experiment [3], 99%; in experiment [5] it was 91%; in experiment [6], 95%; in experiment [7] it was 91%. Besides, the outcome in experiment [4] was inactive.
